Source: ChEMBL document CHEMBL1123927, “Leukotriene receptor antagonists. 2. The [[(tetrazol-5-ylaryl)oxy]methyl]acetophenone derivatives” (J Med Chem, 1987)
The source made the active and inactive calls. No cut-off for these calls is given here.

Tests used:
[1] = molecular target: Cysteinyl leukotriene receptor (Cavia porcellus); experiment: Inhibition of LTD4-induced contraction in guinea pig ileum
Cavia porcellus [2] = species on record: Cavia porcellus; experiment: Inhibition of LTD4-induced contraction in guinea pig ileum. Not active at highest concentration tested, 1 x 10 E-5 M; type: functional
Summary of the method: (§1)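 Isolated guinea pig ileum contracted with a submaximal concentration of LTD4. Two, three or four antagonist concentrations were tested on a single ileum. […] Alternatively, pKB was taken as -log of the antagonist concentration producing a twofold rightward shift of the LTD4 concentration-response curve.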

Cavia porcellus [3] = species on record: Cavia porcellus; experiment: Inhibition of LTD4-induced contraction in guinea pig ileum. Not active at highest concentration tested, 3 x 10 E-6 M; type: functional
Summary of the method: as §1

Cavia porcellus [4] = species on record: Cavia porcellus; experiment: Antagonist activity was evaluated against LTD4-induced contraction in guinea pig ileum; type: functional; conditions: read-out: pA2 (converted)
Summary of the method: as §1

Row | Structure (SMILES) | -Log IC50 [1] | other results
1 | CCCc1c(CSCc2ccc(-c3nn[nH]n3)cc2)ccc(C(C)=O)c1O | 6.5 | –
2 | CCCc1c(COc2ccc(Cc3nnnn3C)cc2)ccc(C(C)=O)c1O | – | -Log IC50 (Cavia porcellus [2]): inactive
3 | CCCc1c(COc2ccc(-c3nn[nH]n3)cc2)ccc(C(C)=O)c1O | 8 | –
4 | CCCc1c(COc2ccc(C(C)c3nnn[nH]3)cc2)ccc(C(C)=O)c1O (stereo unspecified) | 7.9 | –
5 | CCCc1c(COc2ccc(Cc3nnn[nH]3)cc2)ccc(C(=O)CC)c1O | 7 | –
6 | CCCc1c(CSc2ccc(-c3nn[nH]n3)cc2)ccc(C(C)=O)c1O | 7.7 | –
7 | CCc1c(COc2ccc(-c3nn[nH]n3)cc2)ccc(C(C)=O)c1O | 7.9 | –
8 | CC(=O)c1ccc(COc2ccc(Cc3nnn[nH]3)cc2)cc1O | – | -Log IC50 (Cavia porcellus [3]): inactive
9 | CCCc1c(COc2ccc(Cc3nnn[nH]3)cc2)ccc(C(C)=O)c1O [LY-163443] | 8 | –
10 | CCCc1c(COc2cccc(OCc3nn[nH]n3)c2)ccc(C(C)=O)c1O | 8 | –
11 | CCCCc1c(COc2ccc(Cc3nnn[nH]3)cc2)ccc(C(C)=O)c1O | 7.8 | –
12 | CCCCc1c(COc2ccc(-c3nn[nH]n3)cc2)ccc(C(C)=O)c1O | 7.9 | –
13 | CCCc1c(COc2ccc(OCc3nn[nH]n3)cc2)ccc(C(C)=O)c1O | 7.8 | –
14 | CCCc1c(COc2ccc(-c3nn[nH]n3)cc2)ccc(C=O)c1O | 6.4 | –
15 | CCCc1c(COc2ccc(Cc3nnn(C)n3)cc2)ccc(C(C)=O)c1O | 6.2 | –
16 | CCCc1c(COCCOc2ccc(-c3nn[nH]n3)cc2)ccc(C(C)=O)c1O | 7.3 | –

Row | Structure (SMILES) | -Log IC50 [1] | other results
17 | CCCc1c(COCCOc2ccc(Cc3nnn[nH]3)cc2)ccc(C(C)=O)c1O | 7 | –
18 | CCCc1c(COc2ccc(-c3nn[nH]n3)cc2)ccc(C(=O)c2ccccc2)c1O | – | -Log IC50 (Cavia porcellus [2]): inactive
19 | CCCc1c(COc2cccc(Cc3nnn[nH]3)c2)ccc(C(C)=O)c1O | 7 | –
20 | CCc1c(COc2ccc(Cc3nnn[nH]3)cc2)ccc(C(C)=O)c1O | 7.9 | –
21 | CC(=O)c1ccc(COc2ccc(Cc3nnn[nH]3)cc2)c(CC(C)C)c1O | 7.7 | –
22 | CCCc1c(COc2ccccc2Cc2nnn[nH]2)ccc(C(C)=O)c1O | 6.2 | –
23 | CCCc1c(COc2ccc(CCCc3nnn[nH]3)cc2)ccc(C(C)=O)c1O | 7.3 | –
24 | CCCc1c(OCc2ccc(-c3nn[nH]n3)cc2)ccc(C(C)=O)c1O | 7 | –
25 | CCCc1c(COc2ccc(Cc3nnn[nH]3)cc2)ccc(C(C)=O)c1OC | 6.3 | –
26 | CCCc1c(COc2ccc(Cc3nnn[nH]3)cc2)ccc(/C(C)=N\O)c1O | 5.8 | –
27 | CCCc1c(OCCCCc2nnn[nH]2)ccc(C(C)=O)c1O [TOMELUKAST] | – | Kb (Cavia porcellus [4]): 63.1 nM
28 | CCCc1c(COc2ccc(CCc3nnn[nH]3)cc2)ccc(C(C)=O)c1O | 8.1 | –
29 | CCCc1c(CNc2ccc(Cc3nnn[nH]3)cc2)ccc(C(C)=O)c1O | 7.5 | –
30 | CCCc1c(COc2ccc(/C=C/c3nn[nH]n3)cc2)ccc(C(C)=O)c1O | 7.4 | –
31 | CC(=O)c1ccc(COc2ccc(-c3nn[nH]n3)cc2)c(C)c1O | 7 | –
